From ChEMBL document CHEMBL2385050 (J Med Chem, 2013)
pEC50, pIC50: −log10 of the molar value. Each block holds one compound with its values, some of them ahead of it.

How the values were obtained:
[1] = molecular target: T1, Estrogen receptor (Homo sapiens) (UniProt P03372); assay: Displacement of fluorescent ES2 from human recombinant ERalpha at 100 uM after 2 hrs by fluorimetric analysis relative to control
T1 sequence (whole entry): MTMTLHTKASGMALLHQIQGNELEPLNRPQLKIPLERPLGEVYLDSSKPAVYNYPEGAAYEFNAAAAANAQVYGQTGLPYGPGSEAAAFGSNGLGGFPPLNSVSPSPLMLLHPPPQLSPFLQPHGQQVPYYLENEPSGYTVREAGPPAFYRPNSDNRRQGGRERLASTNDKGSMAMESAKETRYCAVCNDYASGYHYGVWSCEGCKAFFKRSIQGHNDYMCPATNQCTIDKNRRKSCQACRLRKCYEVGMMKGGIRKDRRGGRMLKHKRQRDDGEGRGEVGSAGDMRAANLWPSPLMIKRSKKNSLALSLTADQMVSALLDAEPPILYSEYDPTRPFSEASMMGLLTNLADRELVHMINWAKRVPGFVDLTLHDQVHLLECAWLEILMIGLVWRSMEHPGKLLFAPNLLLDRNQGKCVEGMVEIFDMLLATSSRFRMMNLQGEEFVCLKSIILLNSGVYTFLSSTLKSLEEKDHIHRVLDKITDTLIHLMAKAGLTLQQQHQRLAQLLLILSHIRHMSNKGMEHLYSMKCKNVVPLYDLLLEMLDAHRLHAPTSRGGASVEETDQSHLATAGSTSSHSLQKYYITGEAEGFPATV
Outline: (§1)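 Fluorescence polarization competition with fluorescent estrogen ligand ES2 (9 nM) and recombinant human ER-α (30 nM) or ER-β (20 nM). Buffer: 100 mM potassium phosphate, 100 μg/mL BGG, 0.02% NaN3. Samples in methanol or methanol/dichloromethane; 2 h incubation protected from light. Read at Ex/Em 485/530 nm. Result is % polarization remaining vs vehicle control; mean of at least three experiments.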

[2] = molecular target: Estrogen receptor beta (Homo sapiens) (UniProt Q92731); assay: Displacement of fluorescent ES2 from human recombinant ERbeta at 100 uM after 2 hrs by fluorimetric analysis relative to control; outline: as §1
Sequence of Estrogen receptor beta (Homo sapiens) (Q92731 whole entry): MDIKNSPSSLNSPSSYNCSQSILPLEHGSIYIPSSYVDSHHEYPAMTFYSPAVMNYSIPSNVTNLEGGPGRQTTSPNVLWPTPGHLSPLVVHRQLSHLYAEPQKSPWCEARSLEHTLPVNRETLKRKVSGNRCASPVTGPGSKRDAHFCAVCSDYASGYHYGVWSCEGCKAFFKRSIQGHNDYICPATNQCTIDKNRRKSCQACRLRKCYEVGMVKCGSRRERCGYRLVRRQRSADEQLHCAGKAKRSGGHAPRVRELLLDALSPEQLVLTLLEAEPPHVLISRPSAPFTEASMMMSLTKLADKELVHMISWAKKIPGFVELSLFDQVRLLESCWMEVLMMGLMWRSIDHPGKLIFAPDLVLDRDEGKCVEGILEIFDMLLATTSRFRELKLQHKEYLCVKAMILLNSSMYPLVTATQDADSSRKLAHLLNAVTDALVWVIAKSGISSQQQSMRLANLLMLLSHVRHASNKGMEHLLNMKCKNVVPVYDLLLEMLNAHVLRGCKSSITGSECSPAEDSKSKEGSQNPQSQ

Aromatase [3] = molecular target: T2, Aromatase (Homo sapiens, UniProt P11511); assay: Inhibition of human recombinant microsomal aromatase-mediated 7-methoxy-4-trifluoromethylcoumarin conversion to 7-hydroxytrifluoromethylcoumarin at 50 uM preincubated for 10 mins measured after 30 mins by fluorescence assay relative to control; conditions: probe 7-methoxy-4-trifluoromethylcoumarin
T2 sequence (P11511 whole entry): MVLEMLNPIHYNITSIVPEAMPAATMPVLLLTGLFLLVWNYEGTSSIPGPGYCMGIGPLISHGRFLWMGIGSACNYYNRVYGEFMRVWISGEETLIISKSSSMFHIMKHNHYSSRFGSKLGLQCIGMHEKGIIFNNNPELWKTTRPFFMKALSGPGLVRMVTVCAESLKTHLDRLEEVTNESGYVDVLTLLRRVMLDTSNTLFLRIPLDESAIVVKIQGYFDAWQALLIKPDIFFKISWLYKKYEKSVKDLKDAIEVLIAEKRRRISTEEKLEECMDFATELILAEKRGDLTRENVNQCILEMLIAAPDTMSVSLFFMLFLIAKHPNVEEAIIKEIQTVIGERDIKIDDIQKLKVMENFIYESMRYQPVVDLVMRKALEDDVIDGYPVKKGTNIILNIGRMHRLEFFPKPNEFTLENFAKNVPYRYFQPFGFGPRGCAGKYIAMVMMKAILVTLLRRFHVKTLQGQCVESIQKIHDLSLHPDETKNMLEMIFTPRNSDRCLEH
Outline: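 Recombinant human CYP19 microsomal incubation, linear-range conditions. Samples in methanol or methanol/dichloromethane, prewarmed 10 min at 37 °C with NADPH-regenerating cofactor mix. Enzyme and MFC substrate added in 0.1 M potassium phosphate pH 7.4; 30 min reaction; stopped with Tris base in acetonitrile. HFC read at Ex/Em 409/530 nm against a standard curve. Result is % activity remaining vs vehicle; mean of at least three experiments.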

Mus musculus [4] = assay: Clast in NOD/SCID mouse at 100 mg/kg, po by LC-MS-MS analysis; type: ADME, organism-based; design: dose 100 mg/kg, route oral; conditions: in vivo
Outline: (§2)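 Mixed E,Z material (E:Z 45:55 by LC-MS-MS), 100 mg/kg single oral gavage, 10-week-old female NOD/SCID mice. Each mouse bled once by tail vein (n = 3 per time point), sampling up to 24 h. Plasma E and Z isomers quantified by LC-MS-MS. Parameters are from mean plasma concentrations (n = 3).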

[5] = Apparent volume of distribution during terminal phase in NOD/SCID mouse at 100 mg/kg, po by LC-MS-MS analysis; type: ADME, organism-based; design: dose 100 mg/kg, route oral; conditions: in vivo, read-out: Vz/F; outline: as §2
Mus musculus [6] = assay: Half life in NOD/SCID mouse at 100 mg/kg, po by LC-MS-MS analysis; type: ADME, organism-based; design: dose 100 mg/kg, route oral; conditions: in vivo; outline: as §2
[7] = (§3) AUClast in NOD/SCID mouse at 100 mg/kg, po by LC-MS-MS analysis; type: ADME, organism-based, Plasma; design: time 0 - last, dose 100 mg/kg, route oral; conditions: NOD/SCID, plasma; outline: as §2
Mus musculus [8] = assay: Tmax in NOD/SCID mouse at 100 mg/kg, po by LC-MS-MS analysis; type: ADME, organism-based; design: dose 100 mg/kg, route oral; conditions: in vivo; outline: as §2
[9] = Apparent oral clearance in NOD/SCID mouse at 100 mg/kg, po by LC-MS-MS analysis; type: ADME, organism-based; design: dose 100 mg/kg, route oral; conditions: in vivo; outline: as §2
Mus musculus [10] = assay: Cmax in NOD/SCID mouse at 100 mg/kg, po by LC-MS-MS analysis; type: ADME, organism-based; design: dose 100 mg/kg, route oral; conditions: in vivo; outline: as §2
Estrogen receptor = molecular target: T3, Estrogen receptor (Homo sapiens, UniProt P03372); assay: Displacement of fluorescent ES2 from human recombinant ERalpha after 2 hrs by fluorimetric analysis
T3 sequence (P03372 whole entry): T1 sequence (whole entry)

Mus musculus [11] = assay: as §3; type: ADME, organism-based, Plasma; design: time 0 - last, dose 100 mg/kg, route oral; conditions: in vivo; outline: as §2
Aromatase [12] = molecular target: T2, Aromatase; assay: Inhibition of human recombinant placental aromatase
Outline: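 Recombinant human aromatase (CYP19) in microsomal incubations with fluorogenic substrate MFC, read as conversion to HFC. Compounds in methanol or methanol/dichloromethane, prewarmed 10 min at 37 °C with NADPH-regenerating mix, then enzyme/substrate in 0.1 M potassium phosphate pH 7.4 added. Activity given as % of vehicle control.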

Aromatase [13] = molecular target: T2, Aromatase; assay: Inhibition of human recombinant microsomal aromatase-mediated 7-methoxy-4-trifluoromethylcoumarin conversion to 7-hydroxytrifluoromethylcoumarin preincubated for 10 mins measured after 30 mins by fluorescence assay
Outline: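 Recombinant human CYP19 with MFC substrate in 0.1 M potassium phosphate pH 7.4; samples in methanol or methanol/dichloromethane, prewarmed 10 min at 37 °C with NADPH-generating cofactor mix (NADP+, MgCl2, glucose-6-phosphate, G6PDH), then 30 min reaction, stopped with 0.1 M Tris base in acetonitrile.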

Activity [1]: 68%
Activity [2]: 68%
inhibition at 0.5 h, 50 µM (Aromatase [3]): 8%
SMILES: CC/C(=C(/c1ccc(O)cc1)c1ccc(OC(=O)C(C)(C)C)cc1)c1ccccc1

Clast (Mus musculus [4]): 900 ng/mL
Vd/F [5]: 0.5 L
t1/2 (Mus musculus [6]): 22.7 h
AUC(0-t) [7]: 35100 ng·h/mL
Tmax (Mus musculus [8]): 1 h
CL/F [9]: 0.267 mL/min
Cmax (Mus musculus [10]): 2100 ng/mL
pEC50 (Estrogen receptor): 7.77
SMILES: CC/C(=C(\c1ccc(O)cc1)c1ccc(OCCN)cc1)c1ccccc1

Activity [1]: 80%
SMILES: CCC(=C(c1ccc(O)cc1)c1ccc(O)cc1)c1ccccc1

Clast (Mus musculus [4]): 100 ng/mL
Vd/F [5]: 2.8 L
t1/2 (Mus musculus [6]): 21.4 h
AUClast (Mus musculus [11]): 5800 ng·h/mL
Tmax (Mus musculus [8]): 2 h
CL/F [9]: 1.52 mL/min
Cmax (Mus musculus [10]): 700 ng/mL
pEC50 (Estrogen receptor): 7.23
SMILES: CC/C(=C(/c1ccc(O)cc1)c1ccc(OCCN)cc1)c1ccccc1

SMILES: CCC(=C(c1ccc(O)cc1)c1ccc(OCCN(C)C)cc1)c1ccccc1
pIC50 (Aromatase [12]): 3.28

Activity [1]: 57%
Activity [2]: 71%
pIC50 (Aromatase [13]): 5.03
SMILES: CC/C(=C(\c1ccc(O)cc1)c1ccc(OCC(N)=O)cc1)c1ccccc1

pIC50 (Aromatase [12]): 5.22
SMILES: CC/C(=C(\c1ccc(O)cc1)c1ccc(OCCNC)cc1)c1ccccc1 (mixture of isomers) [ENDOXIFEN]

Activity [1]: 56%
Activity [2]: 45%
inhibition at 0.5 h, 50 µM (Aromatase [3]): 0%
SMILES: CC/C(=C(/c1ccc(OCC(N)=O)cc1)c1ccc(OC(=O)C(C)(C)C)cc1)c1ccccc1
